A word on the EC50: it is the midpoint of the concentration-response curve.

Active and inactive are the calls of the source. No cut-off for these calls is given here.

This note sets out measurements from ChEMBL document CHEMBL3352137, “Modification on ursodeoxycholic acid (UDCA) scaffold. discovery of bile acid derivatives as selective agonists of cell-surface G-protein coupled bile acid receptor 1 (GP-BAR1)” (J Med Chem, 2014).

The subject of data set [1] is Mus musculus. Briefly: Increase in plasma tauro-muricholic acid level in CD1 mouse model of ANIT-induced cholestasis at 16 mg/kg, po.
For data set [2], the system named is Mus musculus. Briefly: Increase in plasma tauro-cholic acid level in CD1 mouse model of ANIT-induced cholestasis at 16 mg/kg, po.
Data set [3] has as its system Mus musculus. The data set is described as follows: Induction of FXR-mediated OST mRNA expression in CD1 mouse liver at 64 mg/kg, po measured 3 to 24 hrs post dose by real-time PCR method. It is filed as functional, organism-based. More on the design: dose 64 mg/kg. The procedure, abridged:
(§1)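 Male CD1 mice (n = 3, 4) received a single oral dose of 64 mg/kg. Liver and ileum were collected at 6 or 24 h (3, 6 and 24 h also stated). Target mRNA was measured by SYBR real-time PCR (0.2 μM primers, 10 ng template, 40 cycles of 95 °C 20 s / 60 °C 30 s), with all reactions in triplicate. Comparison was versus control mice.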
A general note: In qPCR the cycle at which signal appears reflects the starting amount.

Data set [4] relates to Mus musculus. The data set is described as follows: Increase in plasma bile acid level in CD1 mouse model of ANIT-induced cholestasis at 16 mg/kg, po.
For data set [5], the system named is Mus musculus. Briefly: Induction of FXR-mediated BSEP mRNA expression in CD1 mouse liver at 64 mg/kg, po measured 3 to 24 hrs post dose by real-time PCR method. Type of data set: functional, organism-based. The arrangement: dose 64 mg/kg. The essentials:
as §1

Data set [6] has as its system Mus musculus. Briefly: Induction of GPBAR1-mediated pro-glucagon-1 mRNA expression in CD1 mouse intestine at 64 mg/kg, po measured 6 hrs post dose by real-time PCR method. Type of data set: functional. The procedure, abridged:
as §1

Data set [7] has as its target T1, G-protein coupled bile acid receptor 1 (Homo sapiens, UniProt Q8TDU6).
T1 sequence (Q8TDU6 whole entry): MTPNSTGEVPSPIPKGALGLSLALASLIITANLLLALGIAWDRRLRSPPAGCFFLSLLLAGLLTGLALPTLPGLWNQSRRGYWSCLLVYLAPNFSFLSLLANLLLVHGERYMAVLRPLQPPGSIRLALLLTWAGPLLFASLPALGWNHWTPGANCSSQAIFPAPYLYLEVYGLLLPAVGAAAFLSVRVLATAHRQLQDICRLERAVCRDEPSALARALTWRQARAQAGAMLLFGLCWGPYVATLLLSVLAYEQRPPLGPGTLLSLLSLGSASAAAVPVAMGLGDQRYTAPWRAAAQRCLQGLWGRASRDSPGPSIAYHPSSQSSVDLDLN
The data set is described as follows: (§2) Agonist activity at human GPBAR1 expressed in HEK293T cells assessed as stimulation of cAMP response element-mediated receptor transactivation by luciferase reporter gene assay. It is filed as functional, cell-based, HEK-293T. The procedure, abridged:
(§3)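 HEK-293T cells were cotransfected with a CRE-driven luc2P reporter (pGL4.29), pCMVSPORT6-human GP-BAR1 and a Renilla vector. 24 h after transfection they were stimulated for 18 h (10 μM single point; 0.1, 1 and 10 μM for EC50). Lysates were read for luciferase as a measure of intracellular cAMP rise, with TLCA 10 μM as reference. Data are mean ± standard error of at least three determinations in duplicate.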

In data set [8] the target is T2, G-protein coupled bile acid receptor 1 (Homo sapiens) (UniProt Q8TDU6).
T2 sequence (whole entry): T1 sequence (Q8TDU6 whole entry)
The description is as §2. Type of data set: functional, cell-based. To be noted: HEK-293T. The essentials: as §3

The subject of data set [9] is HEK-293T. Briefly: Toxicity against HEK293T cells at 50 uM. It is filed as cell-based. The settings on record: human.
Data set [10] addresses T3, Bile acid receptor (Homo sapiens) (UniProt Q96RI1).
T3 sequence (whole entry): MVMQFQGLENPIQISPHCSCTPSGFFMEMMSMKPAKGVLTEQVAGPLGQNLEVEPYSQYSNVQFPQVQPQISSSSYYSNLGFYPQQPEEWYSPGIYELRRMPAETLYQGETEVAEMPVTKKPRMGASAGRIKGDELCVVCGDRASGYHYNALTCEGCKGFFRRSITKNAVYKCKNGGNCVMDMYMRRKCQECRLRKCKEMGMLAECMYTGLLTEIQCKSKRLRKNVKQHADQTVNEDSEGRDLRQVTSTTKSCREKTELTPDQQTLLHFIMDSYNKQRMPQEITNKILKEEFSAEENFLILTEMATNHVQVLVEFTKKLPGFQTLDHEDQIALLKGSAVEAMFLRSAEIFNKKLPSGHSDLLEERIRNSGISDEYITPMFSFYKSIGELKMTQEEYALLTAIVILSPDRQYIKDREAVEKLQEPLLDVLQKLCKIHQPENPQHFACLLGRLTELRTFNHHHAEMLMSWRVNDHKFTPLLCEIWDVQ
Briefly: Agonist activity at FXR (unknown origin) expressed in human HepG2 cells assessed as stimulation of FXR response element IR1-mediated receptor transactivation at 50 uM in presence of CDCA by luciferase reporter gene assay. Type of data set: cell-based. The essentials:
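HepG2 cells were cotransfected with pSG5-FXR, pSG5-RXR, the IR1-containing p(hsp27)-TK-LUC reporter and a Renilla vector (pGL4.70). 24 h after transfection they were stimulated for 18 h with 10 μM CDCA plus 50 μM compound. Lysates were read for luciferase. Data are the RLU/RRU ratio, mean ± standard error, compared with CDCA and untreated cells.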

The subject of data set [11] is Mus musculus. The data set is described as follows: Induction of FXR-mediated OST mRNA expression in CD1 mouse liver at 64 mg/kg, po measured 24 hrs post dose by real-time PCR method. Type of data set: functional, organism-based. More on the design: dose 64 mg/kg. The essentials:
as §1

Data set [12] relates to Mus musculus. Briefly: Effect on body weight loss in CD1 mouse model of ANIT-induced cholestasis at 64 mg/kg, po. The arrangement: dose 64 mg/kg. It is filed as functional, organism-based.
Data set [13] deals with Mus musculus. Briefly: Induction of FXR-mediated BSEP mRNA expression in CD1 mouse liver at 64 mg/kg, po measured 24 hrs post dose by real-time PCR method. Type of data set: functional, organism-based. The arrangement: dose 64 mg/kg. The procedure, abridged:
as §1

For data set [14], the system named is Mus musculus. Briefly: Effect on plasma bile acid level in CD1 mouse model of ANIT-induced cholestasis at 64 mg/kg, po. Type of data set: functional, organism-based. More on the design: dose 64 mg/kg.

Regarding `C[C@H](CCCCC(=O)O)[C@H]1CC[C@H]2[C@@H]3[C@@H](O)C[C@@H]4C[C@H](O)CC[C@]4(C)[C@H]3CC[C@]12C`, the outcome in data set [1], in [2] and in data set [4] was Active. The outcome in data set [3] and in data set [5] was inactive. For the same compound, the “fold change (FC)” value in [6] came out at 2. In addition, the EC50 in [7] stood at 17.2 µM. The Activity entry in data set [8] is “Dose-dependent effect”.

With `C[C@H](CCCCC(=O)O)[C@H]1CC[C@H]2[C@@H]3[C@H](O)C[C@@H]4C[C@H](O)CC[C@]4(C)[C@H]3CC[C@]12C`, the Activity result in data set [9] was “Toxic”. The result in data set [10] was Active.

As for `C[C@H](CCO)[C@H]1CC[C@H]2[C@@H]3[C@@H](O)C[C@@H]4C[C@H](O)CC[C@]4(C)[C@H]3CC[C@]12C`, in data set [7], the EC50 was 24.4 µM. Besides, the Activity result in [8] was “Dose-dependent effect”.

With `C[C@H](CCC(=O)O)[C@H]1CC[C@H]2[C@@H]3[C@@H](O)C[C@@H]4C[C@H](O)CC[C@]4(C)[C@H]3CC[C@]12C`, the outcome in [11] and in data set [13] was Active. The result in data set [12] and in [14] was inactive.
